Bioassay records as filed in PubChem BioAssay.
The list is not random: actives were taken first. Their share in the collection is about 0.95%.
ABCG2 block: ABCG2 efflux pump inhibitors, primary screen, multiplex with ABCB1, IgMXP3 cells, flow cytometry; JC-1 efflux; inhibition, % at 6.6 µM; actives 0.1% (n = 190,000); AID 1325, 2008;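 active = inhibition above 80%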;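 also: 0% = DMSO and 100% = nicardipine control wells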
Target sequence (Q9UNQ0 whole entry, looked up): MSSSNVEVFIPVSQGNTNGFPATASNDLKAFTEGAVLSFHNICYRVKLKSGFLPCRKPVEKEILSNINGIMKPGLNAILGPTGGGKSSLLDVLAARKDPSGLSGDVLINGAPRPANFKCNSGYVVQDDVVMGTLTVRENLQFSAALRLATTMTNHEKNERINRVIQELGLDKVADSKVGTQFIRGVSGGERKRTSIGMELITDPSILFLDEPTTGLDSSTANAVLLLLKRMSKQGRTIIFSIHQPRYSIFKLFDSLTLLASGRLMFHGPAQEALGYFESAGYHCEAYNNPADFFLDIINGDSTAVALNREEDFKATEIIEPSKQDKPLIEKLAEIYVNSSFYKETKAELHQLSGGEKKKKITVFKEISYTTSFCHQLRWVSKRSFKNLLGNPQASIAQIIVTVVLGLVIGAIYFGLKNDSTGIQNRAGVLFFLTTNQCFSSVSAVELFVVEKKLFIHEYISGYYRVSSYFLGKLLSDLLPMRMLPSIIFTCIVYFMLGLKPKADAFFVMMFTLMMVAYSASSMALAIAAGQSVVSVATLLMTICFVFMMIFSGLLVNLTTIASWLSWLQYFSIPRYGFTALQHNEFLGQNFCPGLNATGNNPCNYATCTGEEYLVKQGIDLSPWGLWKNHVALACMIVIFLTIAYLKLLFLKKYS
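material = IgMXP3 (ABCG2) plus far-red-tagged CCRF-Adr (ABCB1) cells | amount = 3 million cells/mL, equal mix of both lines | also added = JC-1 transporter substrate | dosing = one concentration, 6.6 µM final | schedule = 10 min at 25 °C | measured by = flow cytometric JC-1 green MFI at 530 nm | read-out basis = percent efflux inhibition, scaled nicardipine 100% to DMSO 0%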
p47phox inh: p47phox/p22phox peptide binding inhibitors, primary screen, biochemical, uHTS, NADPH oxidase regulatory subunit; Neutrophil cytosol factor 1 (Homo sapiens), P14598; fluorescence polarization, 2 h; inhibition, % at 24.7 µM; actives 0.53% (n = 220,000);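 active = inhibition above about 30%, limit read from the data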;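 also: 0% = p47phox with labelled peptide and 100% = labelled peptide alone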
ABCB1 block: ABCB1 efflux pump inhibitors, primary screen, cell-based, multiplex, flow cytometry, ABCG2 counter-screen; ATP-dependent translocase ABCB1 (Homo sapiens), P08183; actives 0.067% (n = 190,000); CCRF-Adr cells, JC-1 efflux; inhibition, % at 6.6 µM; in the data active = inhibition above about 40%;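 also: 0% = vehicle and 100% = reference inhibitor; higher value means more JC-1 retained so stronger ABCB1 efflux block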
Arbovirus anti: antivirals against arbovirus infection, primary screen, cell-based, full library, 10K replicate subset; arbovirus infection cell-based antiviral screen; inhibition, % at 10 µM; actives 0.37% (n = 200,000); AID 1251, 2008; in the data active = inhibition above about 30%
HSV replic up: enhancers of HSV replication in host cells, fold increase, host cell viability | HSV replication augmentation in cells | maximum fold increase | actives 0.005% (n = 220,000) | AID 1956, 2009; in the data active = maximum fold increase above about 1.5; inconclusive = no clear call, values can overlap the other calls; tested in PC3 cells
Furin inh: human furin inhibitors, primary screen, biochemical, fluorescence intensity; purified furin, fluorogenic substrate cleavage; actives 0.061% (n = 220,000); inhibition, % at 20 µM or 30 µM; AID 463115, 2010; P09958; in the data active = inhibition above about 25%
ABCB1 single pt: ABCB1 efflux pump inhibitors, confirmation, cell-based, single point, ABCG2 counter-screen. actives 7% (n = 270). inhibition, % at 6.6 µM. shares compounds with ABCG2 block. AID 1451, 2008. CCRF-Adr cells, JC-1 efflux, flow cytometry;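 active = inhibition of pump activity above 50%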;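 also: 0% = DMSO and 100% = nicardipine full pump inhibition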
ABCG2 single pt: ABCG2 efflux pump inhibitors, confirmation, single point, IgMXP3 cells, ABCB1 counter-screen paired; JC-1 efflux, flow cytometry; AID 1453, 2008; shares compounds with ABCG2 block; actives 6% (n = 270); inhibition, % at 6.6 µM;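 active = inhibition above 50%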;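 also: 0% = DMSO wells and 100% = nicardipine pump inhibitor wells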
IgMXP3 fluor: compound autofluorescence in ABCG2-expressing IgMXP3 cells, confirmation, artefact control for ABC transporter inhibitor project, cell-based, 488/530 nm, flow cytometry; fluorescence at 6.6 µM; AID 1480, 2009; shares compounds with ABCG2 block; actives 30% (n = 270); compound autofluorescence 488/530 nm; stronger effect = higher value;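 active = fluorescence in ABCG2-expressing cells above the plate's control-well mean plus 3 SD, cut at about 15 in these data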;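 also: median cell fluorescence with compound minus that of DMSO-treated control cells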
CCRF autofluor: compound autofluorescence in ABCB1-expressing CCRF-Adr cells, confirmation, artefact control for ABC transporter inhibitor project, cell-based, 488/530 nm, flow cytometry; shares compounds with ABCG2 block; compound autofluorescence 488/530 nm; stronger effect = higher value; fluorescence at 6.6 µM; actives 30% (n = 270); AID 1483, 2009;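 active = fluorescence beyond the plate control mean plus 3 SD, with a fluorescence-to-maximum score over 2, cut at about 25 in these data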
Starred values were filed as active, the others as inactive; i = inactive; ? = inconclusive; . = not tested or not shown.

SMILES	ABCG2 block	p47phox inh	ABCB1 block	Arbovirus anti	HSV replic up	Furin inh	ABCB1 single pt	ABCG2 single pt	IgMXP3 fluor	CCRF autofluor
CCCN1C(=O)/C(=C/c2c(NCCCOC(C)C)nc3c(C)cccn3c2=O)SC1=S	89.1*	-43.6	61.5*	7.7	?	-17.1	-3.4	-12.3	141*	178*
CCc1nnc(NC(=O)c2cc(S(=O)(=O)N3CCOCC3)ccc2N2CCCCC2)s1	76.8	-98.4	68.5*	8.2	i	-7.3	3.5	14.5	-1.04	-0.79
Cc1ccc(C)n1-c1ccccc1N1CCCCC1	0.0	4.5	-0.2	17.8	.	-13.3	.	.	.	.
O=C(Cc1ccccc1)Nc1cc(Cl)ccc1Sc1ccccc1	89.0*	2.5	4.5	-1.4	i	6.7	3.6	8.2	-1.69	4.66
C=CSc1sc(Cl)c(N(CC)CC)c1[N+](=O)[O-]	7.5	13.1	3.4	17.0	i	-4.9	.	.	.	.
CCN1/C(=C/C=C/c2oc3ccc4ccccc4c3[n+]2CC)Oc2ccc3ccccc3c21	184.1*	-238.4	24.4	-19.8	.	-5.2	69.3*	-37.3	546*	228*
Cc1ccc(S(=O)(=O)N2CCCCC2)cc1NS(=O)(=O)c1cccc(C(=O)O)c1	-5.3	-1.2	-0.6	-2.5	i	-12.6	.	.	.	.
CCOCCCNCc1cc(Cl)cc(Cl)c1OCC	7.3	-1.7	1.9	-0.1	i	-12.2	.	.	.	.
Cn1c(=O)c(NCCc2ccccc2)c2c3c(cccc31)C(=O)c1ccccc1-2	150.8*	-251.2	70.5*	-3.1	?	1.2	10.2	33.5	55*	143*
CCOc1nc(SCCOc2ccc(C)cc2)nc(N(C)C)n1	102.5*	-5.2	3.1	17.5	i	21.5	5.3	24.8	-1.34	-0.14
CC1=CC2=NC(=O)/C(=C/c3cccs3)C(=N)N2O1	.	-4.4	.	.	i	-2.3	.	.	.	.
CCOc1ccc2nc(Cl)c(C3CC(c4ccccc4)=NN3C(=O)c3ccco3)cc2c1 (stereo not drawn)	4.0	18.5	1.4	7.0	i	-7.7	.	.	.	.
COc1ccc2cc3cc(C(=O)Nc4ccccc4N4CCN(C)CC4)oc3nc2c1	52.5	-9.1	47.1*	1.0	?	1.1	25.0	18.2	11.3	-1.39
CC1=C(C(=O)OC(C)C)C(c2ccccc2)NC(=S)N1C (stereo not drawn)	2.8	-8.3	0.4	4.7	i	-9.8	.	.	.	.
Cn1c(=O)c(NCCO)c2c3c(cccc31)C(=O)c1ccccc1-2	84.1*	-251.2	7.1	8.2	.	-6.0	0.4	19.7	12.6	8.31
O=c1c2ccccc2nc(/C=C/c2ccc([N+](=O)[O-])cc2)n1CCCO	5.0	-14.3	1.1	-5.7	i	1.7	.	.	.	.
CCCNC(=O)Cn1c(=O)/c(=C\c2ccc(-c3ccc([N+](=O)[O-])cc3)o2)s/c1=C\C(=O)C(C)(C)C	158.7*	-32.4	129.4*	-6.5	?	1.3	-90.0	-116.2	524*	441*
FC(F)(F)c1ccc(N2CCOCC2)c(NC2=NCCCCC2)c1	0.6	9.2	0.2	3.2	i	-13.0	.	.	.	.
O=C(NCCCc1ccccc1)Nc1cccc(Cl)c1	93.5*	-2.4	-0.2	-10.7	i	-15.9	1.9	21.1	-0.04	-1.69
CCOC(=O)C1=C(CNCc2ccc(C)cc2)NC(=O)NC1c1cc(C)ccc1C (stereo not drawn)	24.7	-6.0	40.4	8.5	i	-12.5	14.7	12.7	-1.79	-4.64
COC(=O)c1ccc(NC(=O)CCN2C(=O)CSC2=O)cc1	20.1	-10.7	-0.3	-1.8	i	-21.0	.	.	.	.
c1ccc(OCc2nc(-c3ccncc3)no2)cc1	111.3*	-3.6	3.5	-7.4	i	-22.4	1.2	4.0	-1.49	-2.24
CC12COC3(C(=O)Nc4ccc([N+](=O)[O-])cc4)CC1CCC32C (stereo not drawn)	112.3*	-23.3	3.1	6.1	i	-17.7	3.0	39.8	-2.29	-4.54
CCOC(=O)c1sc2cc([N+](=O)[O-])cc(SCCO)c2c1N	81.8*	-16.5	2.5	-19.0	i	-6.2	0.9	21.1	1.41	-0.69
CCCCN(CC)c1nc(N)c2c(N)nc(OCC)cc2c1C#N	77.5	-22.0	4.1	5.0	i	-14.0	8.9	32.6	-0.14	-2.59
SMILES	ABCG2 block	p47phox inh	ABCB1 block	Arbovirus anti	HSV replic up	Furin inh	ABCB1 single pt	ABCG2 single pt	IgMXP3 fluor	CCRF autofluor
CN(C1CCCCC1)S(=O)(=O)c1ccc2c(c1)c(=O)c(C(=O)NCCCN1CCCC1)cn2C	2.4	-2.0	0.3	0.6	i	-9.4	.	.	.	.
CN1C2=CC=CC=CC2=[N+](C)C12C=CC(=[N+]([O-])[O-])C=C2[N+](=O)[O-] (stereo not drawn)	-0.5	-58.2	-0.4	-1.3	i	-19.0	.	.	.	.
COC(=O)c1ccc2c(c1O)C(=O)c1ccccc1C2=O	1.4	19.2	0.2	-6.8	i	-4.4	.	.	.	.
CCOc1ccc(NC(=O)CN2C(=O)CSC(C)C2=O)cc1 (stereo not drawn)	1.2	1.3	-0.2	12.9	i	-19.0	.	.	.	.
CCN(CC)S(=O)(=O)c1ccc(OC)c(NC(=O)c2cccc(C)c2[N+](=O)[O-])c1	88.4*	-7.7	3.0	-1.5	i	-34.6	0.9	48.5	4.71	2.86
CCCCNc1c2c3c(cccc3n(C)c1=O)C(=O)c1ccccc1-2	141.6*	-58.7	65.7*	-21.3	.	-13.1	3.7	15.8	70.7*	132*
CCOC(=O)N1CCN(C(=O)c2cc(-c3ccc(OCC)cc3)nc3ccccc23)CC1	1.2	-2.1	0.7	-18.6	i	-24.1	.	.	.	.
CCC(C)c1ccc(NC(=S)NCCn2cc(Br)cn2)cc1 (stereo not drawn)	126.4*	22.6	7.3	-7.9	i	-16.6	1.5	33.6	-1.74	-3.24
O=C1NC(Cc2ccccc2)C(=O)N1Cc1cc([N+](=O)[O-])cc2c1OCOC2 (stereo not drawn)	2.0	-2.3	0.7	10.8	i	-23.9	.	.	.	.
CCCCNC(=O)C(c1ccc(OCC(=O)OC)c(C(=O)OC)c1)N(CCOC)C(=O)CCCCCN1C(=O)NC(c2ccc(-c3ccccc3)cc2)C(C(=O)OCc2ccccc2)=C1C (stereo not drawn)	.	-14.7	.	.	.	-16.8	.	.	.	.
